We go through three molecules from ChEMBL document CHEMBL1123648, “Synthesis, chemical reactivity, and antileukemic activity of 5-substituted 6,7-bis(hydroxymethyl)pyrrolo[1,2-c]thiazole biscarbamates and the corresponding sulfoxides and sulfones” (1987).

A short description of test [1]: Antileukemic activity against Murine P388 lymphocytic leukemia and toxicity day survivors expressed as number of animals that survived to day five/ number of test animals under control group B at a dose of 6.5 mg/kg; 6 survived out of 6. Format: functional, Mus musculus.
Test [2] in a line: Antileukemic activity against Murine P388 lymphocytic leukemia, body weight difference of the test animals compared to control group B animals at a dose of 6.25 mg/kg. The format is functional, Mus musculus. Summed up:
(§1)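 CD2F1 mice implanted intraperitoneally with ascitic fluid carrying ca. 1×10^6 P388 cells, under the NCI protocol. Dosing was intraperitoneal, starting 24 h after inoculation, then every 24 h for five doses in total. The body weight difference of treated mice is taken against untreated controls. Toxicity day survivors are the mice alive at day five out of those tested.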

Test [3] can be described thus: Antileukemic activity against Murine P388 lymphocytic leukemia, body weight difference of the test animals compared to control group B animals at a dose of 100 mg/kg. Format: functional, Mus musculus. Details: unit not given here. An outline of the steps: as §1
Test [4] can be described thus: Antileukemic activity against Murine P388 lymphocytic leukemia, body weight difference of the test animals compared to control group B animals at a dose of 12.5 mg/kg. The format is functional, Mus musculus. Details: unit not given here. An outline of the steps:
as §1

Test [5] in a line: Toxicity day survivors expressed as number of animals that survived to day five/ number of test animals under control group B at a dose of 12.5 mg/kg. Format: functional, Mus musculus.
For test [6], the system named is P388. As to the kind of experiment: Log cell population relative to cell population at the beginning of treatment compared to control group B at a dose of 6.25 mg/kg. Format: functional, Mus musculus.
A short description of test [7]: Antileukemic activity against Murine P388 lymphocytic leukemia, body weight difference of the test animals compared to control group B animals at a dose of 25 mg/kg. Format: functional, Mus musculus. Details: unit not given here. Summed up: as §1
Test [8] in a line: Toxicity day survivors expressed as number of animals that survived to day five/ number of test animals under control group B at a dose of 100 mg/kg; 6 survived out of 6. The format is functional, Mus musculus.
Test [9] in a line: Antileukemic activity against Murine P388 lymphocytic leukemia, body weight difference of the test animals compared to control group B animals at a dose of 50 mg/kg. Details: unit not given here. The format is functional, Mus musculus. An outline of the steps: as §1
The nature of test [10]: Percent increase in life span of test animals compared to untreated tumor-bearing control group B animals at a dose of 50 mg/kg. The format is functional. The conditions noted are these: Mus musculus.
Test [11] in a line: Toxicity day survivors expressed as number of animals that survived to day five/ number of test animals under control group B at a dose of 25 mg/kg; 6 survived out of 6. Format: functional, Mus musculus.
Test [12] is described as follows: Percent increase in life span of test animals compared to untreated tumor-bearing control group B animals at a dose of 12.5 mg/kg. Format: functional. To be noted: Mus musculus.
Test [13] is described as follows: Toxicity day survivors expressed as number of animals that survived to day five/ number of test animals under control group B at a dose of 50 mg/kg; 6 survived out of 6. Format: functional, Mus musculus.
Test [14] in a line: Percent increase in life span of test animals compared to untreated tumor-bearing control group B animals at a dose of 6.25 mg/kg. The format is functional. To be noted: Mus musculus.
Test [15] in a line: Percent increase in life span of test animals compared to untreated tumor-bearing control group B animals at a dose of 25 mg/kg. Format: functional. The conditions noted are these: Mus musculus.
The nature of test [16]: Percent increase in life span of test animals compared to untreated tumor-bearing control group B animals at a dose of 100 mg/kg. Format: functional. The conditions noted are these: Mus musculus.
Test [17] concerns P388. As to the kind of experiment: Log cell population relative to cell population at the beginning of treatment compared to control group B at a dose of 12.5 mg/kg. The format is functional, Mus musculus.
Test [18] deals with P388. As to the kind of experiment: Log cell population relative to cell population at the beginning of treatment compared to control group B at a dose of 25 mg/kg. Format: functional, Mus musculus.
Test [19] concerns P388. Description: Log cell population relative to cell population at the beginning of treatment compared to control group B at a dose of 50 mg/kg. The format is functional, Mus musculus.
Test [20] is described as follows: Toxicity day survivors expressed as number of animals that survived to day five/ number of test animals under control group B at a dose of 12.5 mg/kg; 6 survived out of 6. Format: functional, Mus musculus.
The test system of test [21] is P388. As to the kind of experiment: Log cell population relative to cell population at the beginning of treatment compared to control group B at a dose of 100 mg/kg. The format is functional, Mus musculus.
Test [22] relates to P388. As to the kind of experiment: Log cell population relative to cell population at the beginning of treatment compared to control group C at a dose of 100 mg/kg. Format: functional, Mus musculus.
Test [23] in a line: Percent increase in life span of test animals compared to untreated tumor-bearing control group C animals at a dose of 200 mg/kg. The format is functional. The conditions noted are these: Mus musculus.
The test system of test [24] is P388. Description: Log cell population relative to cell population at the beginning of treatment compared to control group C at a dose of 200 mg/kg. Format: functional, Mus musculus.
Test [25] can be described thus: Antileukemic activity against Murine P388 lymphocytic leukemia, body weight difference of the test animals compared to control group C animals at a dose of 200 mg/kg. Format: functional, Mus musculus. An outline of the steps: as §1
Test [26] in a line: Percent increase in life span of test animals compared to untreated tumor-bearing control group C animals at a dose of 50 mg/kg. The format is functional. The conditions noted are these: Mus musculus.
Test [27] is described as follows: Toxicity day survivors expressed as number of animals that survived to day five/ number of test animals under control group C at a dose of 200 mg/kg; 6 survived out of 6. The format is functional, Mus musculus.
A short description of test [28]: Antileukemic activity against Murine P388 lymphocytic leukemia, body weight difference of the test animals compared to control group C animals at a dose of 50 mg/kg. The format is functional, Mus musculus. Details: unit not given here. An outline of the steps:
as §1

Test [29] is described as follows: Percent increase in life span of test animals compared to untreated tumor-bearing control group C animals at a dose of 100 mg/kg. To be noted: Mus musculus. The format is functional.
Test [30] concerns P388. As to the kind of experiment: Log cell population relative to cell population at the beginning of treatment compared to control group A at a dose of 50 mg/kg. Format: functional, Mus musculus.
A short description of test [31]: Percent increase in life span of test animals compared to untreated tumor-bearing control group C animals at a dose of 25 mg/kg. The conditions noted are these: Mus musculus. Format: functional.
The nature of test [32]: Toxicity day survivors expressed as number of animals that survived to day five/ number of test animals under control group C at a dose of 100 mg/kg; 6 survived out of 6. The format is functional, Mus musculus.
Test [33] can be described thus: Toxicity day survivors expressed as number of animals that survived to day five/ number of test animals under control group C at a dose of 50 mg/kg; 6 survived out of 6. The format is functional, Mus musculus.
Test [34] in a line: Antileukemic activity against Murine P388 lymphocytic leukemia, body weight difference of the test animals compared to control group C animals at a dose of 25 mg/kg. Format: functional, Mus musculus. Summed up: as §1
Test [35] has as its system P388. Description: Log cell population relative to cell population at the beginning of treatment compared to control group C at a dose of 25 mg/kg. The format is functional, Mus musculus.
Test [36] in a line: Antileukemic activity against Murine P388 lymphocytic leukemia, body weight difference of the test animals compared to control group C animals at a dose of 100 mg/kg. Format: functional, Mus musculus. Details: unit not given here. Summed up: as §1
Test [37] in a line: Toxicity day survivors expressed as number of animals that survived to day five/ number of test animals under control group C at a dose of 25 mg/kg; 6 survived out of 6. Format: functional, Mus musculus.

Structures are written as SMILES.

With `CC(C)NC(=O)OCc1c(COC(=O)NC(C)C)c(-c2ccc(Cl)c(Cl)c2)n2c1CS(=O)(=O)C2`, the TDS in test [1], in test [5], in [8], in test [11] and in test [13] was 6 each time. Further, the BWD in test [2] is -0.6; in test [3], -2.3; in [4] it was 1.3; in test [7] it was 0.4; in [9], -0.8. The KE in test [6] is -1.47. Also, the ILS at 50 mg/kg in test [10] is -14%. Moreover, the ILS at 12.5 mg/kg in [12] was -13%. Also, the ILS at 6.25 mg/kg in [14] is 1%.

Regarding `Cc1c(COC(=O)NC(C)C)c(COC(=O)NC(C)C)c2n1CS(=O)(=O)C2`, the BWD in test [3] is reported as -4; in test [4], -1.1; in test [7] it was -1.8; in test [9], -1.8. For the same molecule, in [15], the ILS at 25 mg/kg turned out to be 59%. Moreover, the ILS at 100 mg/kg in test [16] worked out at 118%. Further, the KE in test [17] is listed as 0.85; in test [18], 2.39; in [19], 4.71; in [21], >6.77. The TDS in [8], in test [20], in test [11] and in test [13] was 6 each time. For the same molecule, in test [10], the ILS at 50 mg/kg worked out at 84%. Besides, in test [12], the ILS at 12.5 mg/kg is 42%.

On to `CNC(=O)OCc1c(COC(=O)NC)c2n(c1C)C[S+]([O-])C2` (stereo unspecified), for which the KE in test [22] is given as -0.05; in test [24] it was -0.08; in test [30], -0.09; in test [35], -0.09. The ILS at 200 mg/kg in [23] came out at 15%. The BWD was determined as 0.4 in test [25], 1.1 in [28], 0 in [34] and 0.8 in test [36]. Also, the ILS at 50 mg/kg in [26] stood at 13%. In addition, the TDS in test [27], in test [32], in test [33] and in test [37] was 6 in each case. For the same molecule, in test [29], the ILS at 100 mg/kg is 22%. Also, the ILS at 25 mg/kg in [31] amounted to 13%.
